Bioassay records (PubChem)
This is a sample that favours compounds with a hit; in the whole collection about 2% have one here.
NS3 helicase inh = inhibitors of HCV NS3 helicase, primary screen, biochemical, Cy5 molecular beacon fluorescence. NS3 helicase DNA unwinding. inhibition, % at 10.9 µM. 290,000 compounds, 0.56% hits. AID 1800, 2009;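 active means inhibition above the mean of all tested compounds plus 3 SD, set per campaign, cut at about 35% in these data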;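 further: 0% = DMSO wells and 100% = thioflavine S control wells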
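System: HCV NS3 helicase fragment; control set: DMSO and thioflavine S; technique: Cy5 fluorescence at 0 and 60 min, beacon hairpin quenching; reagent: beacon DNA duplex substrate plus ATP; replicates: singlicate; schedule: 1 h reaction at 25 °C, ATP-initiated; medium: MOPS buffer pH 6.5 with MgCl2, DTT, Tween20, BSA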
DNA FID counter-1 = compounds displacing fluorescent DNA intercalator, primary screen, artefact control for HCV NS3 helicase inhibitor project, biochemical, FID fluorescence; DNA fluorescent intercalator displacement; inhibition, % at 7.9 µM; 290,000 compounds, 0.17% hits;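 further: 0% = vehicle and 100% = reference compound; higher means more ethidium bromide displaced from hairpin DNA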
PABP1 MLLE inh = inhibitors of PABP1 MLLE–PAM2 peptide binding, primary screen, biochemical, fluorescence polarization, FITC-PAM2, GST-MLLE. Polyadenylate-binding protein 1 (Homo sapiens), P11940. inhibition, % at 20 µM. 360,000 compounds, 0.36% hits; in the data active means inhibition above about 35%, passing the limit was not always enough;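 further: plate controls were DMSO wells with GST-MLLE for no effect and wells lacking GST-MLLE protein for full effect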
Target sequence (P11940 whole entry, looked up): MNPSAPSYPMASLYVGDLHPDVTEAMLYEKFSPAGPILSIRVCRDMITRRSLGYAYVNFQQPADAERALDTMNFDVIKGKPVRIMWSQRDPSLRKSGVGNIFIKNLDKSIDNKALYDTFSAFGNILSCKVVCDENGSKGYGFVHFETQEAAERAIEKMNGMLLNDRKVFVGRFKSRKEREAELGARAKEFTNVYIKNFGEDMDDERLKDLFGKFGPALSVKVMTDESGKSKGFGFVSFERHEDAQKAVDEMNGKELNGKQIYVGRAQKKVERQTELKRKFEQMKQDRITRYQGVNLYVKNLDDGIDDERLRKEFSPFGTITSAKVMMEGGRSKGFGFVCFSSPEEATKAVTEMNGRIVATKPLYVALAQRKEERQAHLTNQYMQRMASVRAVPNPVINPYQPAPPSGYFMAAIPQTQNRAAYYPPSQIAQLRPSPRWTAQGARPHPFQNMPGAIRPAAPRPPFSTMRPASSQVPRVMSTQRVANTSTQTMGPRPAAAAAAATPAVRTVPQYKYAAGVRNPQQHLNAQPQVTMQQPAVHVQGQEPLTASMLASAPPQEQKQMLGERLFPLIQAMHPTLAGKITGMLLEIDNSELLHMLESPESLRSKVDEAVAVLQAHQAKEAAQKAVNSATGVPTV
PABP FP inh = PABP poly(A) RNA binding inhibitors, primary screen, biochemical, fluorescence polarization, uHTS; Polyadenylate-binding protein 1 (Homo sapiens), P11940; inhibition, % at 35 µM; 290,000 compounds, 1% hits; call rule not given here;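 further: calls also rest on retests at 20 µM and on dose response follow-up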
eIF4H FP inh = human eIF4H binding inhibitors, primary screen, translation initiation inhibitor project, biochemical, uHTS, fluorescence polarization | Eukaryotic translation initiation factor 4H (Homo sapiens), Q15056 | eIF4H fluorescence polarization binding assay | inhibition, % at 35 µM | 290,000 compounds, 0.94% hits; call rule not given here;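 further: calls also rest on retests at 20 µM and on dose response follow-up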
core dimer inh = inhibitors of HCV core protein dimerization, primary screen, biochemical, TR-FRET, high-throughput; TR-FRET GST/Flag-core106 dimerization, 1536-well; inhibition, % at 5 µM; 300,000 compounds, 0.33% hits; AID 1899, 2009;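 active means inhibition above the mean of all tested compounds plus 3 SD, set per screening campaign, cut at about 45% in these data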
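Assay system: Tagged HCV core106 pair (GST and Flag) | Buffer or medium: KF-containing HEPES buffer, pH 7.45, DTT, CHAPS, BSA | Also added: Eu donor and XL665 acceptor anti-tag antibodies | Dosing: One concentration, 5 µM, in 0.5% DMSO | Timing: 4 h at 22.5 °C | Technique: TR-FRET 671 and 617 nm emission | Repeats: Singlicate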
NS3 hel confirm = HCV NS3 helicase inhibitors, retest, confirmation, biochemical, Cy5 molecular beacon fluorescence, triplicate | shares compounds with NS3 helicase inh | NS3 helicase DNA unwinding | inhibition, % at 10.9 µM | 1,600 compounds, 31% hits;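 active means inhibition above the mean of all tested compounds plus 3 SD, cutoff set per campaign, cut at about 36% in these data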
DNA FID counter-2 = compounds displacing fluorescent DNA intercalator, artefact control for HCV NS3 helicase inhibitor project, biochemical, FID fluorescence, triplicate. shares compounds with NS3 helicase inh. DNA fluorescent intercalator displacement. inhibition, % at 7.9 µM. 1,600 compounds, 4% hits;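 further: 0% = vehicle and 100% = reference compound; higher means more displacement of ethidium bromide from the DNA hairpin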
Numbers without * were called inactive; u = inconclusive; x = no result shown; ! = repeats disagree. Unless noted, no stated cut-off is given here; in the data, active means inhibition above about 37%; inactive means the rest.

SMILES	NS3 helicase inh	DNA FID counter-1	PABP1 MLLE inh	PABP FP inh	eIF4H FP inh	core dimer inh	NS3 hel confirm	DNA FID counter-2
S=c1[nH]cc(-c2ccccc2)[nH]1	2.6	-2.9	23.9	-0.8	0.7	-3.3	x	x
N#C/C(=C\c1cccs1)C(=O)c1ccccc1Cl	40.5*	-3.9	x	0.6	-11.0	-1.9	-26.4	7.1
O=C(O)CN1C(=O)/C(=C\c2cc(Br)ccc2OCc2ccc(Cl)cc2)SC1=S	38.9*	15.3	15.2	22.6	31.7	x	67.1*	59.2*
Cc1csc(N2C(=O)C3C4CCC(O4)C3C2=O)n1 (centres undefined)	x	x	-4.1	x	x	x	x	x
COc1ccc2ccccc2c1C1CC(=O)N2CN(Cc3ccco3)CSC2=C1C#N (centres undefined)	47.3*	-44.3	-23.8	1.1	-4.5	-6.8	45.8*	-34.9
COc1ccc(S(=O)(=O)Nc2ccccc2C(=O)N2CCOCC2)cc1Br	-5.1	-23.5	-4.9	-10.1	-13.1	x	x	x
CC(C)c1nc(N2CCN(C(=O)c3ccccc3)CC2)c(C#N)c2c1COC(C)(C)C2	6.9	-7.4	11.1	1.9	0.2	13.9	x	x
COc1ccccc1Cc1c(-c2cccc(Br)c2)nc2ccc(Cl)cn12	x	x	-34.5	x	x	x	x	x
Cn1c(CCN2CCN(c3ccccn3)CC2)nc2cc(NC(=O)COc3ccc([N+](=O)[O-])cc3)ccc21	37.8*	-4.8	0.0	5.6	-7.6	7.1	9.0	10.2
COc1ccc([C@H]2C[C@H](O)[C@@H](n3cc(COC(=O)c4ccccc4)nn3)CN2CC2CCCCC2)cc1	x	x	-9.5	x	x	x	x	x
Cc1cc2cc(NC(=O)c3ccco3)ccc2[nH]1	9.1	-8.8	3.5	-1.9	-2.5	0.3	x	x
Cc1ccc(Cn2cc(CCC(=O)O)c3ccccc32)cc1	48.6*	-30.7	-8.7	2.1	5.1	-33.2	12.1	-21.1
O=S(=O)(Nc1nc2ccccc2nc1NCC1CCCO1)c1ccc(F)cc1 (centres undefined)	41.5*	-50.1	-5.9	-8.7	9.9	-0.1	-6.0	-28.9
O=C(NCCc1ccc(O)cc1)c1[nH]c(C(F)(F)F)nc1-c1ccccc1	x	x	-8.1	x	x	x	x	x
Cc1ccc(/C=C2/SC(=O)NC2=S)o1	52.8*	-4.7	126.0	-8.2	u	x	38.0*	17.1
CS(=O)(=O)c1ccc(S(=O)(=O)N2CCC(CO)(CCCc3ccccc3)CC2)cc1	-8.4	-21.1	-8.7	-4.1	-4.4	7.3	x	x
Cc1ccc([C@H]2N[C@]3(CCCN(Cc4ccc(Br)cc4)C3=O)[C@H]3C(=O)N(Cc4ccccc4)C(=O)[C@@H]23)cc1	x	x	-5.0	x	x	x	x	x
CCCCCn1c(C)c2c(OCC)cccc(=O)c2c1C	53.6*	-28.7	-8.3	19.7	27.5	-0.9	-5.2	-27.3
COc1ccc(NC(=O)CSc2ccc3c4c(cccc24)C(=O)c2ccccc2-3)cc1	-3.0	3.5	64.1	u	u	10.2	x	x
COc1ccc(Cl)cc1NC(=O)CN1C(=O)NC(Cc2c[nH]c3ccccc23)C1=O (centres undefined)	x	x	3.0	x	x	x	x	x
CCCCn1c(=O)[nH]c(=O)c2c1nc(Cn1ncc(Cl)c(Cl)c1=O)n2CCC	13.1	-30.9	-30.9	1.8	3.9	-63.2	x	x
O=C(O)c1cc(NC(=S)NC(=O)C(c2ccccc2)c2ccccc2)ccc1Cl	41.0*	-27.9	22.9	-1.0	-12.7	8.5	76.5*	-4.5
